Assay outcomes (PubChem BioAssay)
TCR CD3 inh: human TCR-CD3 binding inhibition. TAMRA-labeled TCR probe fluorescence, biochemical. inhibition, % at 9.4 µM. hit rate 0.37% among 360,000. AID 651800; in the data active means inhibition above about 19%;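 further: recombinant mutant TCR 2C K166C tagged with TAMRA read by polarization; 0% = receptor in buffer alone and 100% = receptor with positive control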
TDP2 absorb: TDP2 (human) inhibition, absorbance primary screen. hit rate 0.34% among 370,000. inhibition, % at 12.8 µM. recombinant TDP2, T5PNP hydrolysis, p-nitrophenol absorbance 415 nm. AID 720702;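 active means inhibition above the mean of all tested compounds plus 3 SD, set per campaign, cut at about 25% in these data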;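 further: 0% = DMSO with enzyme and 100% = buffer with substrate but no TDP2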
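System: recombinant human TDP2 / Amount: 120 nM TDP2 per well / Also added: 5 mM T5PNP chromogenic substrate / Doses: 12.8 µM single point, 1% DMSO / Incubation: 2 h at 37 °C / Detection: p-Nitrophenol epi absorbance / Evaluation: % inhibition relative to enzyme-containing and enzyme-free wells / Repeats: singlicate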
LEDGF integ inh: blocks HIV-1 LEDGF/p75-dependent DNA integration; inhibition, % at 3.7 µM; TR-FRET IN-LEDGF/p75 DNA integration, Eu/Cy5; AID 743269; hit rate 0.64% among 370,000;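 active means inhibition above the screen-wide mean plus 3 SD, cut at about 13% in these data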;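 further: signal is the Cy5 over europium emission ratio at 671 and 618 nm; 0% = plate median of compound wells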
mABHD4 FP: inhibitors of mouse ABHD4; Q8VD66; purified mABHD4, FP-Rh probe fluorescence polarization; inhibition, % at 8.92 µM; hit rate 0.54% among 370,000;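 active means inhibition exceeding the mean over every tested compound plus 3 SD, cut at about 30% in these data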;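 further: 0% = plate median of compound wells and 100% = S159A mutant with DMSO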
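Test system: mABHD4 protein | Buffer or medium: HEPES pH 7.0 buffer, 150 mM NaCl, 0.01% Pluronic F-127 | Probe or stimulus: FP-Rh fluorescent activity-based probe, added after compound pre-incubation | Timing: Pre-incubation 45 min, probe exposure 60 min, at 25 °C | Technique: Fluorescence polarization, excitation 525 nm, emission 598 nm, BODIPY TMR filters | Repeats: Single well per compound (singlicate)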
SIAE inh: blocks human sialic acid acetylesterase; Q9HAT2; SIAE FP-Rh probe binding, fluorescence polarization; inhibition, % at 9.66 µM; hit rate 0.69% among 370,000;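 active means inhibition above a cutoff: mean of compounds within the control limits plus 3 SD of those, cut at about 17% in these data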;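 further: 0% = plate median of compound wells and 100% = probe without SIAE protein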
HTRA1 inhibitor: inhibitors of human serine peptidase HTRA1. Q92743. recombinant HTRA1, FP-rhodamine activity-based probe, fluorescence polarization. inhibition, % at 5.96 µM. hit rate 0.5% among 340,000; in the data active means inhibition above about 36%;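 further: 0% = enzyme with DMSO and 100% = wells lacking enzyme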
Target sequence (Q92743 whole entry, looked up): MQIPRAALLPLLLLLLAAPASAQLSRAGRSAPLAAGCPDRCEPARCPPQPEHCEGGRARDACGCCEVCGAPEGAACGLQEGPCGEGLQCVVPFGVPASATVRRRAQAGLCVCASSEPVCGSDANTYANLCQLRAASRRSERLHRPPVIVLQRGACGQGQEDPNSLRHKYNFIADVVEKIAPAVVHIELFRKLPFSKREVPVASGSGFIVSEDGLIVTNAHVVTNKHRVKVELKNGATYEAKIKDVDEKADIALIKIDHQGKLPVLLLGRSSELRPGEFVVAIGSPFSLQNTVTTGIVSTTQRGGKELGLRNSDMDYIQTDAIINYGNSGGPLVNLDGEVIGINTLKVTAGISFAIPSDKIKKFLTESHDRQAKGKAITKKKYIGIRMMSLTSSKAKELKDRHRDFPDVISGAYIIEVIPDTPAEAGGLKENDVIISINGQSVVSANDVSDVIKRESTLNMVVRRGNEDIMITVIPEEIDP
HTRA1 conf: HTRA1 (human) inhibition, confirmation | inhibition, % at 5.96 µM | recombinant HTRA1, FP-rhodamine activity-based probe, fluorescence polarization | hit rate 66% among 1,600 | AID 540248 | shares compounds with HTRA1 inhibitor;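 active means mean inhibition over three repeats above a set limit taken from the earlier primary screen, cut at about 37% in these data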;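 further: 0% = HTRA1 with DMSO and 100% = wells lacking HTRA1; inhibitors block probe binding so polarization drops and inhibition rises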
The depositor's hits bear a star; nt = no result given. This is a sample that favours compounds with a hit; in the whole collection about 2.2% have one here.

SMILES	TCR CD3 inh	TDP2 absorb	LEDGF integ inh	mABHD4 FP	SIAE inh	HTRA1 inhibitor	HTRA1 conf
CN(C)c1ccc(N/C=C/C(=O)c2ccc(F)cc2)cc1	nt	nt	nt	nt	nt	53*	2
CCCCCCCCCCCCCCCC[n+]1ccc(/C=N/O)cc1	3	-12	-10	51*	68*	61*	81*
Cc1ccc(-n2c(C)cc(-c3csc(N)n3)c2C)cc1	-2	1	8	18	9	52*	50*
O=C(NCc1ccccc1)[C@@H]1CCCN1C(=O)[C@H]1CCCN1C(=O)c1c(F)cccc1F	-10	5	0	-1	4	nt	nt
O=C(NNc1nc2ccc(Cl)cc2s1)c1cc(-c2cccs2)nc2ccccc12	-4	-1	6	-6	-2	42*	56*
CCCCn1c(/C=N/Nc2nc3ccccc3[nH]2)nc2ccccc21	5	-7	0	24	7	41*	59*
Oc1ccc(N=Cc2ccc(O)c(O)c2)cc1	nt	nt	nt	nt	nt	57*	52*
COc1ccccc1N1C(=O)N(C(C)=O)C2C1Nc1ccccc1N2C (configuration not stated)	2	12	7	26	11	49*	8
O=C(CSc1nc2ccccc2o1)NCC1CCCO1 (configuration not stated)	-12	-28	0	-10	5	55*	13
CCC(=O)c1ccc(OCC(=O)OCc2csc(CC(=O)Nc3ccccc3C)n2)cc1	5	-3	-3	8	6	-5	nt
S=C(Nc1ccc(Cl)c(Cl)c1)NC1CCCCC1	nt	nt	nt	nt	nt	-18	nt
COC(=O)[C@@]12CCCCC3=C1N(CCC3)C(=O)[C@H]2CC(=O)NCCCN1CCCC1=O	nt	-1	-1	1	-5	nt	nt
COc1ccc(OC)c(NC(=O)O[C@@H]2CC[C@@]34CCCN3C(=O)CCC[C@H]4C2)c1	nt	5	1	2	9	nt	nt
CC1(C)CC2CC(C)(CN2S(=O)(=O)c2ccc(C(=O)Nc3cc(S(=O)(=O)N4CCOCC4)ccc3Cl)cc2)C1 (configuration not stated)	5	9	1	7	-10	-28	nt
CC(C)c1ccccc1NC(=O)Nc1nc(C(N)Cc2ccc(C(F)(F)F)cc2)cs1 (configuration not stated)	-3	-3	5	10	9	nt	nt
COc1cc(CNc2ccc(N3CCCC3)cc2)cc(Cl)c1OC	3	13	1	22	12	41*	28
Cc1ccc(NC2=C(Cl)C(=O)c3ccccc3C2=O)cc1	0	8	-1	12	10	5	nt
NS(=O)(=O)c1ccc(N/C=C\C(=O)c2ccc(F)cc2)cc1	7	-5	5	-6	-7	-7	nt
O=C(C(=O)N1CCC(CNS(=O)(=O)c2cccc3ccccc23)CC1)c1cccs1	4	3	-5	-2	-4	nt	nt
COC(=O)c1ccccc1NC(=O)c1ccc2c(c1)OCCO2	-8	-3	3	-8	-4	-12	nt
Cc1nn(-c2ccccc2)c2c1C(c1ccc(O)c(O)c1)N1C(=N2)C(Nc2ccccc2)=Nc2ccccc21 (configuration not stated)	1	-3	-1	4	9	50*	53*
COc1cccc(CNc2ccc(N3CCCCC3)cc2)c1OC	-5	14	7	25	10	59*	7
Cn1nccc1C(=O)N/N=C/c1c(O)ccc2ccccc12	13	-18	-12	5	12	55*	54*
COCc1ccc(O)c2ncccc12	0	-12	-9	5	-3	9	nt
COC(=O)[C@]12C[C@H](CC(=O)NCC34CC5CC(CC(C5)C3)C4)C(=O)N(CCC3=CCCCC3)C1=C[C@H](C(C)C)O[C@@H]2C1CC1	nt	-4	7	4	-4	nt	nt
SMILES	TCR CD3 inh	TDP2 absorb	LEDGF integ inh	mABHD4 FP	SIAE inh	HTRA1 inhibitor	HTRA1 conf
c1ccc2c(c1)[nH]c1ccccc12	6	1	0	-5	-2	-15	nt
Oc1c(CN2CCCCC2)cc(Br)c2cccnc12	1	-10	2	21	12	71*	72*
O=C1c2ccccc2-c2onc3ccc(NCc4ccco4)c1c23	nt	nt	nt	nt	nt	117*	108*
NC(=O)c1c(N)[nH]c(C(=O)c2ccccc2)c1-c1ccccn1	nt	-6	0	4	3	nt	nt
CN(CCCC(=O)Nc1ccc(Br)cc1F)S(=O)(=O)c1ccccc1	2	-10	-3	-5	-6	-6	nt
COC(=O)C(C(=O)OC)[C@H]1C=C[C@@H](C(=O)NS(=O)(=O)c2ccc(C)cc2)N(C(C)=O)C1	nt	-4	0	7	2	nt	nt
O=C(NC1CCCCC1)C(c1ccc(O)c(O)c1)N(C(=O)Cn1nnc2ccccc21)c1cccc(O)c1 (configuration not stated)	5	-17	1	14	1	47*	49*
CCOc1ccc(CNc2ccc(N3CCCC3)cc2)cc1	nt	nt	nt	nt	nt	58*	9
CCCCC(=O)NC(c1ccc(Cl)cc1Cl)c1ccc2cccnc2c1O (configuration not stated)	-1	-11	7	11	4	48*	76*
CC(C)(C)CCNc1nc(-c2ccccn2)nnc1-c1ccccc1	nt	13	-4	17	3	nt	nt
Nc1ccccc1NC1CCCCC1	9	0	-1	14	9	41*	48*
CCOc1cc(CNc2ccc(N3CCCC3)cc2)cc(Cl)c1OC	-1	8	3	28	11	55*	23
CC1(C(=O)NCCc2c[nH]c3ccccc23)CCN1CC1CCCCC1 (configuration not stated)	4	-6	-1	7	9	nt	nt
Nc1cccc(Nc2nc(OC(C(F)(F)F)C(F)(F)F)nc(OC(C(F)(F)F)C(F)(F)F)n2)c1	-1	-10	0	-15	0	38*	12
COC(=O)[C@]12C[C@H](CC(=O)NCc3cccc(C(F)(F)F)c3)C(=O)N(CCc3ccc(OC)c(OC)c3)C1=C[C@H](C1CCCC1)O[C@@H]2C	nt	-4	6	-8	-4	nt	nt
C=CCNC(=S)N1C[C@H]2CON(C)[C@H]2C[C@H]1c1ccccc1Br	5	-4	1	2	-2	nt	nt
CC(C)N(C(=O)[C@H]1C[C@H](CC(=O)NCCc2ccccn2)C(=O)N2CCc3c([nH]c4cc(-c5ccco5)ccc34)[C@]12C)C(C)C	1	-11	9	-26	-9	9	nt
Cc1ccccc1CN[C@@H]1CC[C@@]23CCCN2C(=O)CCC[C@H]3C1	nt	-7	-4	2	3	nt	nt
Cc1ccc(Nc2c(-c3ccccn3)nc3cccc(C)n23)cc1	-8	-37	-13	-1	-1	62*	67*
O=[N+]([O-])c1cc(Cl)c2cccnc2c1O	-1	-3	-4	10	0	43*	52*
COc1ccc(/C=C/C(=O)NCCCc2ccccc2)cc1	2	9	0	4	-10	-1	nt
CC(C)(C)C(=O)Nc1ccc(C(=O)N/N=C/c2ccccc2OC(=O)c2ccccc2)cc1	4	0	-1	-89	-68	7	nt
Cc1onc(-c2ccccc2Cl)c1C(=O)NNC(=O)c1ccc(F)cc1	-1	-3	1	-3	3	-2	nt
